Laboratory results reported in ChEMBL document CHEMBL1154123, “Targeted isolation and structure elucidation of stilbene glycosides from the bark of Lysidice brevicalyx Wei guided by biological and chemical screening” (J Nat Prod, 2008).

Columns and labels:
[1] = Antioxidant activity against ferrous ion-induced lipid peroxidation in liver microsomes assessed as inhibition rate at 10 uM by TBA method in presence of cysteine; assay type: functional; design: scale not given: the % may be the effect or the level left; details: Microsome
Outline: (§1)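 Liver microsomal protein (1.0 mg in 1 mL 0.1 M PBS, pH 7.4) incubated with […] cysteine and test sample at 37 °C for 15 min; peroxidation initiated with 0.05 mM FeSO4. Stopped with 20% trichloroacetic acid, centrifuged, supernatant heated with 0.67% TBA 10 min at 100 °C. MDA read at 532 nm; inhibition rate calculated against Fe2+-cysteine and solvent-only controls. Vitamin E positive control.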

[2] = Antioxidant activity against ferrous ion-induced lipid peroxidation in liver microsomes assessed as inhibition rate at 100 uM by TBA method in presence of cysteine; assay type: functional; design: scale not given: the % may be the effect or the level left; details: Microsome; outline: as §1

C[C@@H]1O[C@@H](O[C@H]2[C@H](Oc3cc(O)cc(/C=C\c4ccc(O)cc4)c3)O[C@H](CO)[C@@H](O)[C@@H]2O)[C@H](O)[C@H](O)[C@H]1O
Activity [1]: 11% | Activity [2]: 10%

C[C@@H]1O[C@@H](OC[C@H]2O[C@@H](Oc3cc(O)cc(/C=C/c4ccc(O)cc4)c3)[C@H](O[C@@H]3O[C@@H](C)[C@H](O)[C@@H](O)[C@H]3O)[C@@H](O)[C@@H]2O)[C@H](O)[C@H](O)[C@H]1O
Activity [1]: 5% | Activity [2]: 39%

OC[C@H]1O[C@@H](O[C@H]2[C@H](Oc3cc(O)cc(/C=C/c4ccc(O)cc4)c3)OC[C@@H](O)[C@@H]2O)[C@H](O)[C@@H](O)[C@@H]1O
Activity [1]: 5% | Activity [2]: 29%

C[C@@H]1O[C@@H](OC[C@H]2O[C@@H](Oc3cc(O)cc(/C=C\c4ccc(O)cc4)c3)[C@H](O[C@@H]3O[C@@H](C)[C@H](O)[C@@H](O)[C@H]3O)[C@@H](O)[C@@H]2O)[C@H](O)[C@H](O)[C@H]1O
Activity [1]: 8% | Activity [2]: 25%

Oc1ccc(/C=C/c2cc(O)cc(O[C@@H]3O[C@H](CO[C@@H]4OC[C@@H](O)[C@H](O)[C@H]4O)[C@@H](O)[C@H](O)[C@H]3O)c2)cc1
Activity [1]: 4% | Activity [2]: 21%

C[C@@H]1O[C@@H](O[C@H]2[C@H](Oc3cc(O)cc(/C=C/c4ccc(O)cc4)c3)O[C@H](CO)[C@@H](O)[C@@H]2O)[C@H](O)[C@H](O)[C@H]1O
Activity [1]: 9% | Activity [2]: 39%

C[C@@H]1O[C@@H](OC[C@H]2O[C@@H](Oc3cc(O)cc(/C=C\c4ccc(O)cc4)c3)[C@H](O)[C@@H](O)[C@@H]2O)[C@H](O)[C@H](O)[C@H]1O
Activity [1]: 0% | Activity [2]: 15%

C[C@@H]1O[C@@H](O[C@H]2[C@H](Oc3cc(O)cc(/C=C/c4ccc(O)cc4)c3)OC[C@@H](O)[C@@H]2O)[C@H](O)[C@H](O)[C@H]1O
Activity [1]: 6% | Activity [2]: 67%

C[C@@H]1O[C@@H](OC[C@H]2O[C@@H](Oc3cc(O)cc(/C=C/c4ccc(O)cc4)c3)[C@H](O)[C@@H](O)[C@@H]2O)[C@H](O)[C@H](O)[C@H]1O
Activity [1]: 11% | Activity [2]: 31%

OC[C@H]1O[C@@H](Oc2cc(O)cc(/C=C/c3ccc(O)cc3)c2)[C@H](O)[C@@H](O)[C@@H]1O
Activity [1]: 29% | Activity [2]: 100%

COc1ccc(CCN(C)CCCC(C#N)(c2ccc(OC)c(OC)c2)C(C)C)cc1OC (configuration not stated)
Activity [1]: 33% | Activity [2]: 81%
